Reference: ChEMBL document CHEMBL5058577, “EUbOPEN Chemogenomics Library 2 (Multiplex)” (2022)

System: Fibroblast
Test: Multiplex assay against human fibroblast
Format: toxicity, cell-based
Method in brief: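 Cells were classed with CellPathfinder machine-learning gating, first as Hoechst high-intensity objects or normal cells, then (normal cells) as healthy, pyknosed or fragmented nuclei, and finally (pyknosed cells) as mitotic or apoptotic. Staining of live cells at seeding used Hoechst33342, BioTracker Green Microtubule Cytoskeleton Dye, MitoTracker Red and Annexin V Alexa Fluor 680, with imaging on a CQ1 microscope at 37°C and 5% CO2 after compound addition. Tubulin, mitochondrial-mass and membrane-permeability phenotypes are per cents of healthy-nucleus cells.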

[1] = 12 h, 1 µM, compound concentration 1 uM, replicate 1
[2] = 12 h, 1 µM, compound concentration 1 uM, replicate 2
[3] = 12 h, 10 µM, compound concentration 10 uM, replicate 1
[4] = 12 h, 10 µM, compound concentration 10 uM, replicate 2
[5] = 24 h, 1 µM, compound concentration 1 uM, replicate 1
[6] = 24 h, 1 µM, compound concentration 1 uM, replicate 2
[7] = 24 h, 10 µM, compound concentration 10 uM, replicate 1
[8] = 24 h, 10 µM, compound concentration 10 uM, replicate 2
[9] = 48 h, 1 µM, compound concentration 1 uM, replicate 1
[10] = 48 h, 1 µM, compound concentration 1 uM, replicate 2
[11] = 48 h, 10 µM, compound concentration 10 uM, replicate 1
[12] = 48 h, 10 µM, compound concentration 10 uM, replicate 2

SMILES: C[C@H](NC(=O)c1c(C(F)F)nn(C)c1Oc1cccc(C(F)(F)F)c1)c1ccc(C(=O)O)cc1 [PALUPIPRANT]
- Population Apoptotic (%) [1]: 26%
- Population Fragmented Nuclei (%) [1]: 29%
- Population Healthy Nuclei (%) [1]: 57%
- Population Hoechst High Intensity Objects (%) [1]: 5%
- Population Membrane Permeable-Phenotype (%) [1]: 0%
- Population Mitochondria Different-Phenotype (%) [1]: 4%
- Population Mitotic Cells (%) [1]: 73%
- Population Normal (%) [1]: 94%
- Population Pyknosed Nuclei (%) [1]: 12%
- Population Tubulin-Different-Phenotype (%) [1]: 23%
- Total Cell Count [1]: 187
- Population Apoptotic (%) [2]: 24%
- Population Fragmented Nuclei (%) [2]: 23%
- Population Healthy Nuclei (%) [2]: 52%
- Population Hoechst High Intensity Objects (%) [2]: 6%
- Population Membrane Permeable-Phenotype (%) [2]: 11%
- Population Mitochondria Different-Phenotype (%) [2]: 6%
- Population Mitotic Cells (%) [2]: 75%
- Population Normal (%) [2]: 93%
- Population Pyknosed Nuclei (%) [2]: 23%
- Population Tubulin-Different-Phenotype (%) [2]: 55%
- Total Cell Count [2]: 148
- Population Apoptotic (%) [3]: 45%
- Population Fragmented Nuclei (%) [3]: 13%
- Population Healthy Nuclei (%) [3]: 70%
- Population Hoechst High Intensity Objects (%) [3]: 2%
- Population Membrane Permeable-Phenotype (%) [3]: 2%
- Population Mitochondria Different-Phenotype (%) [3]: 6%
- Population Mitotic Cells (%) [3]: 55%
- Population Normal (%) [3]: 97%
- Population Pyknosed Nuclei (%) [3]: 16%
- Population Tubulin-Different-Phenotype (%) [3]: 45%
- Total Cell Count [3]: 126
- Population Apoptotic (%) [4]: 35%
- Population Fragmented Nuclei (%) [4]: 42%
- Population Healthy Nuclei (%) [4]: 35%
- Population Hoechst High Intensity Objects (%) [4]: 14%
- Population Membrane Permeable-Phenotype (%) [4]: 13%
- Population Mitochondria Different-Phenotype (%) [4]: 13%
- Population Mitotic Cells (%) [4]: 64%
- Population Normal (%) [4]: 85%
- Population Pyknosed Nuclei (%) [4]: 22%
- Population Tubulin-Different-Phenotype (%) [4]: 60%
- Total Cell Count [4]: 149
- Population Apoptotic (%) [5]: 40%
- Population Fragmented Nuclei (%) [5]: 32%
- Population Healthy Nuclei (%) [5]: 58%
- Population Hoechst High Intensity Objects (%) [5]: 5%
- Population Membrane Permeable-Phenotype (%) [5]: 1%
- Population Mitochondria Different-Phenotype (%) [5]: 4%
- Population Mitotic Cells (%) [5]: 60%
- Population Normal (%) [5]: 94%
- Population Pyknosed Nuclei (%) [5]: 8%
- Population Tubulin-Different-Phenotype (%) [5]: 15%
- Total Cell Count [5]: 178
- Population Apoptotic (%) [6]: 42%
- Population Fragmented Nuclei (%) [6]: 26%
- Population Healthy Nuclei (%) [6]: 53%
- Population Hoechst High Intensity Objects (%) [6]: 7%
- Population Membrane Permeable-Phenotype (%) [6]: 8%
- Population Mitochondria Different-Phenotype (%) [6]: 5%
- Population Mitotic Cells (%) [6]: 57%
- Population Normal (%) [6]: 92%
- Population Pyknosed Nuclei (%) [6]: 20%
- Population Tubulin-Different-Phenotype (%) [6]: 51%
- Total Cell Count [6]: 141
- Population Apoptotic (%) [7]: 60%
- Population Fragmented Nuclei (%) [7]: 18%
- Population Healthy Nuclei (%) [7]: 62%
- Population Hoechst High Intensity Objects (%) [7]: 5%
- Population Membrane Permeable-Phenotype (%) [7]: 2%
- Population Mitochondria Different-Phenotype (%) [7]: 7%
- Population Mitotic Cells (%) [7]: 39%
- Population Normal (%) [7]: 94%
- Population Pyknosed Nuclei (%) [7]: 18%
- Population Tubulin-Different-Phenotype (%) [7]: 35%
- Total Cell Count [7]: 131
- Population Apoptotic (%) [8]: 38%
- Population Fragmented Nuclei (%) [8]: 40%
- Population Healthy Nuclei (%) [8]: 42%
- Population Hoechst High Intensity Objects (%) [8]: 10%
- Population Membrane Permeable-Phenotype (%) [8]: 13%
- Population Mitochondria Different-Phenotype (%) [8]: 3%
- Population Mitotic Cells (%) [8]: 61%
- Population Normal (%) [8]: 89%
- Population Pyknosed Nuclei (%) [8]: 17%
- Population Tubulin-Different-Phenotype (%) [8]: 51%
- Total Cell Count [8]: 138
- Population Apoptotic (%) [9]: 53%
- Population Fragmented Nuclei (%) [9]: 34%
- Population Healthy Nuclei (%) [9]: 57%
- Population Hoechst High Intensity Objects (%) [9]: 11%
- Population Membrane Permeable-Phenotype (%) [9]: 0%
- Population Mitochondria Different-Phenotype (%) [9]: 4%
- Population Mitotic Cells (%) [9]: 46%
- Population Normal (%) [9]: 88%
- Population Pyknosed Nuclei (%) [9]: 7%
- Population Tubulin-Different-Phenotype (%) [9]: 29%
- Total Cell Count [9]: 184
- Population Fragmented Nuclei (%) [10]: 30%
- Population Healthy Nuclei (%) [10]: 50%
- Population Hoechst High Intensity Objects (%) [10]: 3%
- Population Membrane Permeable-Phenotype (%) [10]: 4%
- Population Normal (%) [10]: 96%
- Population Pyknosed Nuclei (%) [10]: 19%
- Population Tubulin-Different-Phenotype (%) [10]: 53%
- Total Cell Count [10]: 147
- Population Apoptotic (%) [11]: 73%
- Population Fragmented Nuclei (%) [11]: 20%
- Population Healthy Nuclei (%) [11]: 60%
- Population Hoechst High Intensity Objects (%) [11]: 4%
- Population Membrane Permeable-Phenotype (%) [11]: 1%
- Population Mitochondria Different-Phenotype (%) [11]: 8%
- Population Mitotic Cells (%) [11]: 26%
- Population Normal (%) [11]: 95%
- Population Pyknosed Nuclei (%) [11]: 18%
- Population Tubulin-Different-Phenotype (%) [11]: 46%
- Total Cell Count [11]: 130
- Population Apoptotic (%) [12]: 60%
- Population Fragmented Nuclei (%) [12]: 45%
- Population Healthy Nuclei (%) [12]: 45%
- Population Hoechst High Intensity Objects (%) [12]: 13%
- Population Membrane Permeable-Phenotype (%) [12]: 10%
- Population Mitochondria Different-Phenotype (%) [12]: 6%
- Population Mitotic Cells (%) [12]: 40%
- Population Normal (%) [12]: 86%
- Population Pyknosed Nuclei (%) [12]: 9%
- Population Tubulin-Different-Phenotype (%) [12]: 50%
- Total Cell Count [12]: 122
